Consider one molecule from ChEMBL document CHEMBL1142431, “Benzodioxoles: novel cannabinoid-1 receptor inverse agonists for the treatment of obesity” (J Med Chem, 2008).

Series [1] in a line: Solubility in fasted state stimulated intestinal fluid at pH 6.5. In kind it is physicochemical. As to conditions: fasted state simulated intestinal fluid.
The species entered for series [2] is Homo sapiens. Briefly: Selectivity for human CB1 receptor over human NK1 receptor.
A short description of series [3]: Selectivity for human CB1 receptor over histamine H1 receptor.
The species entered for series [4] is Homo sapiens. The experiment in a line: Selectivity for human CB1 receptor over human CCK2 receptor.
Series [5] is filed under the species Homo sapiens. Briefly: Selectivity for human CB1 receptor over human dopamine D2S receptor.
Series [6] can be described thus: Selectivity for human CB1 receptor over TRH receptor.
For series [7], the species on record is Homo sapiens. Briefly: Selectivity for human CB1 receptor over human adenosine A2A receptor.
Series [8] can be described thus: Selectivity for human CB1 receptor over histamine H3 receptor.
Series [9] can be described thus: Selectivity for human CB1 receptor over P2X receptor.
Series [10] can be described thus: Selectivity for human CB1 receptor over SK1 calcium channel.
The species entered for series [11] is Homo sapiens. The experiment in a line: Selectivity for human CB1 receptor over human AT2 receptor.
The species entered for series [12] is Homo sapiens. Briefly: Selectivity for human CB1 receptor over human adrenergic beta2 receptor.
Another series has as its target Cannabinoid receptor 1 (Homo sapiens, UniProt P21554). The experiment in a line: biochemical. In kind it is cell-based, HEK293.
Series [13] is described as follows: Selectivity for human CB1 receptor over histamine H2 receptor.
Series [14] is filed under the species Homo sapiens. Briefly: Selectivity for human CB1 receptor over human dopamine D4.4 receptor.
The subject of a further series is Mus musculus. Briefly: Reversal of CP-55940-induced hypothermia in NMRI mouse assessed as rectal temperature at 30 mg/kg, ip. It is filed as functional. As to conditions: route intraperitoneal, read-out: ID50 (the source's name). An outline of the steps:
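Mice housed eight per group, eight per dose, habituated at least 2 h. Test compound in 0.3% Tween 80 (10 mL/kg) given 90 min before CP 55940 (0.3 mg/kg iv, same vehicle). Body temperature read 20 min before compound, just before CP 55940, and 20 min after it.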

For series [15], the species on record is Homo sapiens. Briefly: Selectivity for human CB1 receptor over human NET.
The species entered for series [16] is Homo sapiens. Briefly: Selectivity for human CB1 receptor over human CB2 receptor.
The species named for series [17] is Homo sapiens. Briefly: Selectivity for human CB1 receptor over human bradykinin B1 receptor.

In brackets after ≈: the same amount, converted by molar mass.

Cannabinoid receptor 1, sequence (P21554 whole entry): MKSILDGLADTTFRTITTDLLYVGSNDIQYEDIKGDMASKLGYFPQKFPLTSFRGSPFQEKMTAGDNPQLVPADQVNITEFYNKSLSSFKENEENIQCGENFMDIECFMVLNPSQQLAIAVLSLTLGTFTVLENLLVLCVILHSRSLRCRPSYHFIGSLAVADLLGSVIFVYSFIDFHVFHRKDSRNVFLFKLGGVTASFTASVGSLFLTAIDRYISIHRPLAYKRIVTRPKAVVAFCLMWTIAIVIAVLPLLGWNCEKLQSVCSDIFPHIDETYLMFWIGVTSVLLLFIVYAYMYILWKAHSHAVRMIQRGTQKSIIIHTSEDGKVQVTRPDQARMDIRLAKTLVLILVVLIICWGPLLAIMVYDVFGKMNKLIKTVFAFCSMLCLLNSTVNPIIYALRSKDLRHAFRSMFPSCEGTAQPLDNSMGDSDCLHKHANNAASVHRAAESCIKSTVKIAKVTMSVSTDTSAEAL

The term solubility denotes the dissolved amount per volume that the medium holds. Read a high solubility as much dissolved substance. For orientation: Ki means the dissociation constant of the complex between target and ligand, obtained from inhibition or displacement. The low end stands for tighter binding, the high end for weaker binding. As to `O=C(c1cc2c(cc1F)O[C@](c1ccc(F)cc1)(c1ccc(Cl)cc1Cl)O2)N1CCOCC1`, in series [1], the solubility was 129 µg/mL (≈ 262 µM). Moreover, the Selectivity ratio (in the series listed under Homo sapiens [2]; in series [3]; in the series listed under Homo sapiens [4]; in the series listed under Homo sapiens [5]; in series [6]; in the series listed under Homo sapiens [7]) was 300 in each case. Also, the Selectivity ratio (in series [8]; in [9]; in series [10]; in the series filed under Homo sapiens [11]; in the series listed under Homo sapiens [12]; in series [13]) was 300 in each case. The Selectivity ratio in the series filed under Homo sapiens [14] was 300; in the series filed under Homo sapiens [15] it was 300; in the series filed under Homo sapiens [16], 1000; in the series listed under Homo sapiens [17], 300. Moreover, on Cannabinoid receptor 1, the inhibition constant (Ki) stood at 3.3 nM. Besides, the ED50 in the series with Mus musculus stood at 4 mg/kg.
